In PubChem BioAssay:
The source made the active and inactive calls.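 The calls were made as follows, unless noted: active = visually confirmed hit in the image check and inhibition above 20%; inconclusive = visually confirmed hit but inhibition not above 20%; inactive = no visual hit in the image check.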

Tests used:
[1] = inhibitors of TNFa-induced NFkB p65 translocation, primary screen, imaging, HUVEC, MLSMR starter and 10KST1 sets (AID 438;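 active = inhibition above 20% together with a positive visual image hit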;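 also: compound added about 3h40 before a 20 min TNFalpha stimulation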;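 as to inhibition: signal is the nuclear over cytoplasmic p65 intensity ratio per well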); conditions: HUVEC TNFa-induced p65 nuclear translocation; cell count: measured here: nuclei count (cytotoxicity indicator), at 2.08 µM; inhibition: at 2 µM, stronger effect = higher value, 0% TNFa-plus-vehicle, 100% no-TNFa wells
[2] = endothelial E-selectin expression blockers – imaging, HUVEC, immunofluorescence, MLSMR starter and 10KST1 sets, primary screen (AID 487); conditions: HUVEC TNFalpha-induced E-selectin immunofluorescence imaging, at 2 µM; inhibition: stronger effect = higher value; nuclei count: measured here: cell number, toxicity;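 as to inhibition: signal is fraction of cell area covered by stained E-selectin grains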;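 as to nuclei count: 100% = median nuclei count of all wells on the same plate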
[3] = Primary imaging screen for DUSP6 inhibitors that restore phospho-Erk in transfected HeLa cells, chemical complementation (AID 609;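 active = compounds giving at least 50% inhibition in the cell-based MKP-3 phosphatase rescue imaging test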;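 as to inhibition: phospho-Erk level distribution per well compared with pooled transfected vehicle control wells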); conditions: HeLa MKP-3 transfected, phospho-Erk imaging KS statistic, at 10 µM, cells stimulated with TPA for 15 min
[4] = target: Dual specificity protein phosphatase 6 (Homo sapiens) (UniProt Q16828); assay: as above; conditions: HeLa MKP-3 transfected, phospho-Erk imaging KS statistic; at 10 µM; stronger effect = higher value; cells stimulated with TPA for 15 min
Chain of Dual specificity protein phosphatase 6 (Homo sapiens) (Q16828 whole entry, looked up): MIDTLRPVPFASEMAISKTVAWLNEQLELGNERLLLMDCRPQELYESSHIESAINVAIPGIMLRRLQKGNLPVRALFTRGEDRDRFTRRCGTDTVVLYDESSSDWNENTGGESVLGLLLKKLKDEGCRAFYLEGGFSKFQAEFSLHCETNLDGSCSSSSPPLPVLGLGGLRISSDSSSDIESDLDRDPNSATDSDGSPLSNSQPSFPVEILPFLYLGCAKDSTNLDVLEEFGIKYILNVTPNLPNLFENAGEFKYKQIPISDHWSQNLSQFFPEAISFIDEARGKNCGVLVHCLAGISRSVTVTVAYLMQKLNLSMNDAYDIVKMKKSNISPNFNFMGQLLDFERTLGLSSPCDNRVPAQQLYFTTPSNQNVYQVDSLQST

[5] = target: Voltage-gated potassium channel subunit beta-2 (Rattus norvegicus) (UniProt P62483); assay: inhibitors of rat Kvbeta2 reductase activity – biochemical, NADPH fluorescence, primary screen (AID 622;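 active = fluorescence slope higher than the sample average by over 3 SD, cut at about -0.22 in these data, passing the limit was not always enough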;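 also: slope of raw intensity against log time taken from 70 to 1610 s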); conditions: recombinant KvBeta, 4-cyanobenzaldehyde reduction, at 10 µM, stronger effect = higher value
Chain of Voltage-gated potassium channel subunit beta-2 (Rattus norvegicus) (P62483 whole entry, looked up): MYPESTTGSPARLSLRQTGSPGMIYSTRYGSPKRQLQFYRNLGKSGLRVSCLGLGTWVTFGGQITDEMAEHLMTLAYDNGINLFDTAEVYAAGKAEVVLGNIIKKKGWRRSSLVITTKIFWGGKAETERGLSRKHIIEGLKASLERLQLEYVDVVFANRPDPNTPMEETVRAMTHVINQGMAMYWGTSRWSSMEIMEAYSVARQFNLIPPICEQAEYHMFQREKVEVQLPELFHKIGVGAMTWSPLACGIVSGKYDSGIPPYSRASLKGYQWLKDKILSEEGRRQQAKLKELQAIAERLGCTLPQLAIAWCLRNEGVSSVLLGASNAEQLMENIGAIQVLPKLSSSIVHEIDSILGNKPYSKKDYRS

[6] = target: Voltage-gated potassium channel subunit beta-2 (Rattus norvegicus) (UniProt P62483); assay: enhancers of rat Kvbeta2 NADPH turnover – biochemical, NADPH fluorescence, primary screen (AID 623;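 active = NADPH fluorescence slope more negative than the mean of all samples by about 3 SD, 99.7% confidence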;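 also: fluorescence intensity change per second fitted from 20 to 320 s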); conditions: Recombinant KvBeta, NADPH fluorescence decrease slope, 10 min; at 10 µM; stronger effect = lower value
[7] = target: Alpha-2C adrenergic receptor (Homo sapiens) (UniProt P18825); assay: compounds altering alpha2C-coupled GIRK flux – cell-based, HEK293 alpha2C/GIRK1/2, thallium flux, primary screen (AID 624;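 active = fluorescence slope after compound addition differing from the mean of all screened samples at 99.7% confidence, in either direction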;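 also: slope of fluorescence ratio to pre-addition baseline per second over 15 to 24 s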); conditions: thallium flux BTC fluorescence, at 10 µM, actives lie on both sides
Chain of Alpha-2C adrenergic receptor (Homo sapiens) (P18825 whole entry, looked up): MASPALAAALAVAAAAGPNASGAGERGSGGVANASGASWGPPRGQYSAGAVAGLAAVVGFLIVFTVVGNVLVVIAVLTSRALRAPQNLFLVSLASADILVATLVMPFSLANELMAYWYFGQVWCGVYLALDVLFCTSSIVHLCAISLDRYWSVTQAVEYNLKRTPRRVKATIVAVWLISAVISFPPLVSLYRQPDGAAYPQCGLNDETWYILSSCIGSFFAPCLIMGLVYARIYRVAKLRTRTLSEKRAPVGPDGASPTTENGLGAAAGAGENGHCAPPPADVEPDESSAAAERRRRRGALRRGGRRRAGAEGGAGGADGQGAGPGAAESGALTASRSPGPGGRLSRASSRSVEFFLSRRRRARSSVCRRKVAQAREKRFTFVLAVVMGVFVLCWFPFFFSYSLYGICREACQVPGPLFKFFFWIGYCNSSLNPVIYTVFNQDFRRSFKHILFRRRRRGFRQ

[8] = inhibitors of larval lipid processing in zebrafish, primary screen, whole organism, PED6 fluorescence, gall bladder and intestine (AID 686;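 active = a full or partial loss of lipid-probe fluorescence in the fish gall bladder, intestine or both, judged by eye; inactive = no fluorescence loss, or compound toxic to the fish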;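 also: larvae 5 to 7 days old with five fish per well; signal comes from phospholipase A2 cleavage of quenched PED6 carried via bile; overnight exposure to compound and PED6 before scoring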); conditions: Zebrafish larvae PED6 lipid processing, fluorescence scoring; screened at 20 µM (by protocol)
Outline: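 Doses: 20 µM single dose. Test system: live zebrafish larvae aged 5-7 days, whole organism. Quantity: five larvae per well. Measured by: By-eye fluorescence microscopy. Reagent: ingested quenched lipid PED6 at 100 nM. Read-out: visual per-well fluorescence inhibition score. Times: overnight exposure of larvae to compound plus PED6.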

[9] = loss of swimming-algae plug formation – whole organism, Chlamydomonas reinhardtii, WT vs cilia-less mutant, absorbance, 96-well, primary screen (AID 463189;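 active = inhibition at or above 50% relative to wild type and mutant plate controls; inactive = inhibition below 50%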;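 also: 0% = wild type cc124 cells in DMSO and 100% = ciliumless bld1 mutant cells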); conditions: Chlamydomonas reinhardtii gravitaxis, OD600 absorbance, 2 days; at 10 µM; stronger effect = higher value
[10] = measured here: cell density z-score
[11] = measured here: nuclear c-Myc green intensity z-score
[12] = measured here: nuclear pErk red intensity z-score, stronger effect = higher value

Row | SMILES | cell count [1] | inhibition [1] | inhibition [2] | nuclei count [2] [%] | z-score [3, 10] | z-score [3, 11] | z-score [3, 12] | inhibition [4] | fluorescence slope [5] | NADPH fluorescence slope [6] | slope [7] | outcome [8] | inhibition [9]
1 | CCOC(=O)C(c1ccccc1)N1CCN(c2ccc(OC)cc2)CC1 (stereo unspecified) | 365 | -5.2% (inactive) | -72.8% (inactive) | 146 | -0.336 | -0.989 | -1.39 | 11.4% (inactive) | -0.422 (inactive) | -0.000118 (inactive) | 0.00552 (inactive) | inactive | -10% (inactive)
2 | Nc1nc(NC(=O)Cc2ccccc2)nn1-c1ccccc1 | 330 | -5.8% (inactive) | 16% (inactive) | 153 | -1.12 | 1.13 | 0.973 | 9.42% (inactive) | -0.381 (inactive) | -0.000121 (inactive) | 0.00768 (inactive) | inactive | 14.3% (inactive)
3 | ClC(Br)=C(n1cnc2ccccc21)n1cnc2ccccc21 | 536 | -11% (inactive) | -108% (inactive) | 155 | 1.2 | -0.506 | -1.02 | 16.1% (inactive) | -0.523 (inactive) | -3.7e-05 (inactive) | 0.00536 (inactive) | inactive | 30.5% (inactive)
4 | CCOC(=O)c1[nH]c2cc3c(cc2c1NC(=O)CN1CCC2(CC1)OCCO2)OCO3 | 466 | -3.8% (inactive) | 7.6% (inactive) | 111 | 0.45 | 1.98 | -0.82 | 22.8% (inactive) | -0.0748 (inactive) | 5.8e-07 (inactive) | 0.00639 (inactive) | inactive | -16.4% (inactive)
5 | CC(=O)c1c(N)nc2n(c1=O)CCCCC2 | 354 | -4.7% (inactive) | -5.5% (inactive) | 162 | 0.366 | 0.179 | 0.934 | 9.42% (inactive) | -0.392 (inactive) | -0.000138 (inactive) | 0.0044 (inactive) | inactive | 24.2% (inactive)
6 | CCOc1ccc(-c2nnc3sc(COc4ccccc4)nn23)cc1 | 502 | -11.7% (inactive) | -288% (inactive) | 155 | -0.358 | -0.85 | 1.78 | -15% (inactive) | -0.405 (inactive) | -0.000151 (inactive) | 0.00528 (inactive) | inactive | 53.8% (active)
7 | Cc1ccc(C(=O)C2=C(O)C(=O)N(c3ncccn3)C2c2ccc(Cl)cc2)o1 (stereo unspecified) | 371 | -10.1% (inactive) | 14.5% (inactive) | 94.4 | -1.13 | -0.679 | 0.195 | 7.83% (inactive) | -0.331 (inactive) | -1.3e-05 (inactive) | 0.00456 (inactive) | inactive | 5.76% (inactive)
8 | CC1CN(C2CCN(S(=O)(=O)Cc3ccccc3)CC2)CC(C)O1 (stereo unspecified) | 355 | -15.2% (inactive) | -254% (inactive) | 179 | 0.356 | 0.313 | 0.176 | 5.57% (inactive) | -0.391 (inactive) | -1.6e-05 (inactive) | 0.00538 (inactive) | inactive | 32.6% (inactive)
9 | CC1CCN(c2oc(-c3ccccc3Cl)nc2C#N)CC1 | 601 | -11.3% (inactive) | 36.1% (inactive) | 153 | -0.563 | 0.859 | 0.215 | -0.674% (inactive) | -0.397 (inactive) | -0.000144 (inactive) | 0.00562 (inactive) | inactive | 4.67% (inactive)
10 | Cc1ccccc1-c1nn2c(-c3ccccc3)nnc2s1 | 590 | -20% (inactive) | -150% (inactive) | 149 | 0.229 | -1.66 | 0.142 | -2.47% (inactive) | -0.451 (inactive) | -6e-05 (inactive) | 0.00655 (inactive) | inactive | 92.9% (active)
11 | CC1(C)CC(=O)C(C=NCCN2CCN(C(=O)C34CC5CC(CC(C5)C3)C4)CC2)=C(O)C1 | 573 | -4.4% (inactive) | -174% (inactive) | 144 | -0.458 | 0.612 | -0.352 | 3.97% (inactive) | -0.493 (inactive) | -5.1e-05 (inactive) | 0.00469 (inactive) | inactive | 4.48% (inactive)
12 | O=CN1CCN(C(=O)CN2C(=O)c3ccccc3C2=O)CC1 | 359 | -7.2% (inactive) | -43.3% (inactive) | 161 | 0.687 | -0.0272 | -1.29 | 11.4% (inactive) | -0.452 (inactive) | -0.000158 (inactive) | 0.00499 (inactive) | inactive | 15.5% (inactive)
13 | CCCCOc1ccc(CSC(CC(=O)O)C(=O)O)cc1 (stereo unspecified) | 336 | -16.7% (inactive) | -75.1% (inactive) | 114 | -0.61 | -0.895 | 0.193 | 3.5% (inactive) | -0.433 (inactive) | -0.000104 (inactive) | 0.00541 (inactive) | inactive | 1.39% (inactive)
14 | CCc1nnc(NC(=O)c2c(O)c3c([nH]c2=O)CCCC3)s1 | 332 | -15.4% (inactive) | -91.6% (inactive) | 154 | 0.462 | -0.342 | -0.281 | -7.01% (inactive) | -0.391 (inactive) | -0.000158 (inactive) | 0.00514 (inactive) | inactive | 8.98% (inactive)
15 | C=CCOC(=O)C1=C(C)NC(SCC(=O)N(CC)CC)=C(C#N)C1c1ccco1 (stereo unspecified) | 361 | -9.9% (inactive) | -137% (inactive) | 153 | -0.539 | -0.441 | 0.117 | -5.89% (inactive) | -0.417 (inactive) | -1.8e-05 (inactive) | 0.00442 (inactive) | inactive; toxic | -0.086% (inactive)
16 | Cc1c(NS(=O)(=O)c2cccc3nsnc23)c(=O)n(-c2ccccc2)n1C | 549 | -1.1% (inactive) | -51.8% (inactive) | 154 | 0.537 | 0.599 | -0.221 | -6.06% (inactive) | -0.499 (inactive) | -3.8e-05 (inactive) | 0.00709 (inactive) | inactive | -6.26% (inactive)
17 | Clc1ccc2[nH]c3c(NCCCN4CCOCC4)ncnc3c2c1 | 471 | -7.1% (inactive) | -31.4% (inactive) | 102 | -0.293 | -0.352 | 1.38 | -13.3% (inactive) | -0.52 (inactive) | 6.4e-06 (inactive) | 0.00501 (inactive) | inactive | -7.19% (inactive)
18 | N=c1c2c(-c3ccccc3)c(-c3ccccc3)n(Cc3ccccc3)c2ncn1CCCn1ccnc1 | 551 | -6.7% (inactive) | 17.5% (inactive) | 142 | -0.862 | 0.115 | -0.203 | -1.75% (inactive) | -0.292 (inactive) | 9.2e-06 (inactive) | 0.00345 (inactive) | inactive | 118% (active)
19 | CCCCOc1nc2ccccc2nc1C(C#N)C(=O)NC1CCCCC1 (stereo unspecified) | 320 | -10.2% (inactive) | -124% (inactive) | 151 | -1.21 | 0.194 | 1.47 | -15.8% (inactive) | -0.41 (inactive) | -0.00013 (inactive) | 0.00654 (inactive) | inactive | 1.58% (inactive)
20 | COc1ccc(C(CC(=O)N2CCOCC2)C(C)C)cc1 (stereo unspecified) | 486 | 10.6% (inactive) | -31.9% (inactive) | 97.9 | -1.63 | 1.26 | -0.603 | -5.26% (inactive) | -0.476 (inactive) | -7e-06 (inactive) | 0.00515 (inactive) | inactive | 19.8% (inactive)
21 | Cc1cc(C(F)(F)F)nn1CC(=O)NCC1CCCO1 (stereo unspecified) | 516 | -3.1% (inactive) | -24% (inactive) | 137 | -0.885 | 0.653 | 1.12 | -3.98% (inactive) | -0.484 (inactive) | -0.000135 (inactive) | 0.00552 (inactive) | inactive | 12.4% (inactive)
22 | O=C(CCN1CCCCC1)Nc1cccc(Cl)c1 | 336 | -14.7% (inactive) | -49.9% (inactive) | 138 | -1.72 | 0.965 | 0.516 | -3.5% (inactive) | -0.42 (inactive) | -0.000129 (inactive) | 0.0069 (inactive) | inactive | -5.09% (inactive)
23 | N#CC1=C(N)NC(SCc2ccc(Cl)cc2)=C(C#N)C12CCCCC2 | 630 | -23% (inactive) | 44.1% (inactive) | 180 | 0.0253 | -0.669 | 0.519 | 1.04% (inactive) | -0.409 (inactive) | -5.9e-05 (inactive) | 0.00372 (inactive) | inactive | 18.9% (inactive)
24 | CCN(CC)C(=O)CSC1=C(C#N)C(c2cccs2)C=C(C)N1 (stereo unspecified) | 685 | -20% (inactive) | -137% (inactive) | 171 | -0.342 | -0.599 | 1.19 | -10.6% (inactive) | -0.405 (inactive) | -4.9e-05 (inactive) | 0.00539 (inactive) | inactive | -1.96% (inactive)
25 | O=C1OC(Nc2ccc(Br)cn2)c2ccccc21 (stereo unspecified) | 388 | 2.6% (inactive) | 47.2% (inactive) | 94.3 | -0.833 | -0.569 | 0.497 | -8.27% (inactive) | -0.44 (inactive) | -1.7e-06 (inactive) | 0.00494 (inactive) | inactive | -9.02% (inactive)
26 | COc1ccccc1-c1nnc2sc(COc3ccccc3)nn12 | 670 | -8.1% (inactive) | -201% (inactive) | 161 | 0.204 | -1.19 | 2.54 | -16.8% (inactive) | -0.444 (inactive) | -0.000151 (inactive) | 0.00451 (inactive) | inactive | 5.33% (inactive)
27 | CC(C)Oc1ccc(/C(O)=C2/C(=O)C(=O)N(CCN3CCOCC3)C2c2ccccc2)cc1 (stereo unspecified) | 564 | 4.6% (inactive) | -21.9% (inactive) | 179 | -0.496 | -0.0457 | 0.947 | -1.12% (inactive) | -0.338 (inactive) | -1.3e-05 (inactive) | 0.0044 (inactive) | inactive | 0.719% (inactive)
